One block for each compound: values may come before it.
Experiments:
[1] = biological target: G protein-coupled receptor kinase 6 (Homo sapiens) (UniProt P43250); test: Inhibition of human recombinant GPRK6 at 500 nM related to control ULK1
[2] = biological target: Protein-tyrosine kinase 2-beta (Homo sapiens) (UniProt Q14289); test: Inhibition of human recombinant PYK2 at 500 nM in presence of ATP by radiometric assay relative to control
[3] = biological target: T1, Protein kinase C epsilon type (Homo sapiens) (UniProt Q02156); test: Inhibition of human recombinant PKCe at 40 nM in presence of ATP by radiometric assay relative to control
T1 sequence (whole entry): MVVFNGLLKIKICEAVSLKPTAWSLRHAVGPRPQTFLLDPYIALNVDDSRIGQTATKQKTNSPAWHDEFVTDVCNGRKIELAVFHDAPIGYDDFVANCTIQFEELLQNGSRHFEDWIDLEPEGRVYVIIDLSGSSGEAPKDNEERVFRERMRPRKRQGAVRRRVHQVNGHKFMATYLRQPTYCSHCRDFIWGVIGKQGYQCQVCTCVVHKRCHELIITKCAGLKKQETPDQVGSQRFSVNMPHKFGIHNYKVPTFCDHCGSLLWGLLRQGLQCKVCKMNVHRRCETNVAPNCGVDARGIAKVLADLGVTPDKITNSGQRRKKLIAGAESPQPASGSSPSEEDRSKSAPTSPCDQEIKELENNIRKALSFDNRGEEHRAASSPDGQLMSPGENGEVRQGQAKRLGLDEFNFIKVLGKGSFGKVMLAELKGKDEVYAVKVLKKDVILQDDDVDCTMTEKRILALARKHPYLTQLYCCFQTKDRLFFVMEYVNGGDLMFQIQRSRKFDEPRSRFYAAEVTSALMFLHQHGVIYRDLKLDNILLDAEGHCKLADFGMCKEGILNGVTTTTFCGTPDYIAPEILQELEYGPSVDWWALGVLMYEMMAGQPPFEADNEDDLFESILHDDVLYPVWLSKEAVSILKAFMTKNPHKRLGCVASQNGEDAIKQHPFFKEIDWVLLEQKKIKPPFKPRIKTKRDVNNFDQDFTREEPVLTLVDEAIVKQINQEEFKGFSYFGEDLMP

[4] = biological target: T2, Myotonin-protein kinase (Homo sapiens) (UniProt Q09013); test: Inhibition of human recombinant DMPK1 at 40 nM in presence of ATP by radiometric assay relative to control
T2 sequence (whole entry): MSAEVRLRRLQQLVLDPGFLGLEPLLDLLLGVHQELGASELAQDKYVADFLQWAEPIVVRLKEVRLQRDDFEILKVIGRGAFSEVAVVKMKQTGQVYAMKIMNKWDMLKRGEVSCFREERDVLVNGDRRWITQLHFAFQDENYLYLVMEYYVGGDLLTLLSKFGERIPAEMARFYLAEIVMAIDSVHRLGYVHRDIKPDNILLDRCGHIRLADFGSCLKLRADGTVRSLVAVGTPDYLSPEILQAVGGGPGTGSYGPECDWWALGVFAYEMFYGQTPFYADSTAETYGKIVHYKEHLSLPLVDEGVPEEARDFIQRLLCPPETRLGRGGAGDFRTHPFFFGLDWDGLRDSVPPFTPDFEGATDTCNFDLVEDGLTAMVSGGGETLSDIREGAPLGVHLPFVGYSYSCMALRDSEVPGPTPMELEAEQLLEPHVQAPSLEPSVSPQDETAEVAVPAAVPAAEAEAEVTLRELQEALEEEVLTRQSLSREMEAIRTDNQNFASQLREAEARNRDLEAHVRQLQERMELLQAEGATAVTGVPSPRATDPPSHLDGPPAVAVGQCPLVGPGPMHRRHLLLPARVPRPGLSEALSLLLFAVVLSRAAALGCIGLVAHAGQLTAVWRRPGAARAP

[5] = biological target: Serine/threonine-protein kinase/endoribonuclease IRE1 (Homo sapiens) (UniProt O75460); test: Inhibition of human recombinant IRE1 at 40 nM related to control ULK1
[6] = biological target: Serine/threonine-protein kinase 32B (Homo sapiens) (UniProt Q9NY57); test: Inhibition of human recombinant YANK2 at 40 nM related to control ULK1
[7] = biological target: RAC-alpha serine/threonine-protein kinase (Homo sapiens) (UniProt P31749); test: Inhibition of human recombinant AKT1 at 15 nM in presence of ATP by radiometric assay relative to control
Procedure, shortened: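 Panel of 327 recombinant human kinases in radiometric activity assays, each screened in duplicate at a single inhibitor concentration; percent activity remaining relative to vehicle control, percent inhibition taken as 100 minus activity remaining.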

[8] = biological target: Vascular endothelial growth factor receptor 3 (Homo sapiens) (UniProt P35916); test: Inhibition of human recombinant FLT4 at 15 nM related to control ULK1
[9] = biological target: Serine/threonine-protein kinase 32B (Homo sapiens) (UniProt Q9NY57); test: Inhibition of human recombinant YANK2 at 15 nM related to control ULK1
[10] = biological target: T2, Myotonin-protein kinase (Homo sapiens); test: Inhibition of human recombinant DMPK1 at 15 nM related to control ULK1
[11] = biological target: MAP/microtubule affinity-regulating kinase 3 (Homo sapiens) (UniProt P27448); test: Inhibition of human recombinant MARK3 at 15 nM in presence of ATP by radiometric assay relative to control
[12] = biological target: MAP kinase-interacting serine/threonine-protein kinase 2 (Homo sapiens, UniProt Q9HBH9); test: Inhibition of human recombinant MNK2 at 15 nM in presence of ATP by radiometric assay relative to control
[13] = biological target: T3, Receptor-interacting serine/threonine-protein kinase 1 (Homo sapiens) (UniProt Q13546); test: Inhibition of human recombinant RIPK1 at 15 nM in presence of ATP by radiometric assay relative to control
T3 sequence (whole entry): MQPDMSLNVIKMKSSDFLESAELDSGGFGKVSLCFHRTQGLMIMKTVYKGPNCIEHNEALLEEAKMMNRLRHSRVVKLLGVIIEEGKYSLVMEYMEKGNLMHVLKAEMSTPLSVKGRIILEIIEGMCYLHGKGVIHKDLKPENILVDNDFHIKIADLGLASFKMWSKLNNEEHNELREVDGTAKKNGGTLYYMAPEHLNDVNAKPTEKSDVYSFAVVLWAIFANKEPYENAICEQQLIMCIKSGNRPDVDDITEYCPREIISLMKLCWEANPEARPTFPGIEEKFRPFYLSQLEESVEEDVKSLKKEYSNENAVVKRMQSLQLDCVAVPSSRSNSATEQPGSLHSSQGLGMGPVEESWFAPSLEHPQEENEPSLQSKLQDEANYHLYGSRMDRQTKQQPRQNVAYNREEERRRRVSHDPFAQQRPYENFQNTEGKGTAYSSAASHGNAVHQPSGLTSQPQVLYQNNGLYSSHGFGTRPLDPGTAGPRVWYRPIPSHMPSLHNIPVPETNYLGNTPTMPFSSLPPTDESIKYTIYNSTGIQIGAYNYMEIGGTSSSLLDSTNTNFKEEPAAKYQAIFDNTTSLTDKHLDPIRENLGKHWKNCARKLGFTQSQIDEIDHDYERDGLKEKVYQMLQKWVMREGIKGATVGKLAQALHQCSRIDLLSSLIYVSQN

Serine/threonine-protein kinase 32B (Homo sapiens), sequence (Q9NY57 whole entry): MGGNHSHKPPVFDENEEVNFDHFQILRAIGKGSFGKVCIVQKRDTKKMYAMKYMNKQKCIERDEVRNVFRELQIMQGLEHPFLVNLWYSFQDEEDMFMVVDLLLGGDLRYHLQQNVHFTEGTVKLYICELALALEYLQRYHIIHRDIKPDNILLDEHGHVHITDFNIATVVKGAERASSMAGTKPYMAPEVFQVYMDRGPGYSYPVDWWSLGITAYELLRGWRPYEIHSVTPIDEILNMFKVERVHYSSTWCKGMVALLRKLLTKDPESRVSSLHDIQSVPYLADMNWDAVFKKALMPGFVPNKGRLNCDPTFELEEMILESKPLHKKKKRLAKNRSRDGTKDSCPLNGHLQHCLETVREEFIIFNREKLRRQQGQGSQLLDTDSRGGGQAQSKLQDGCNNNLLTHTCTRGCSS
Serine/threonine-protein kinase/endoribonuclease IRE1 (Homo sapiens), sequence (O75460 19-977 limits assumed): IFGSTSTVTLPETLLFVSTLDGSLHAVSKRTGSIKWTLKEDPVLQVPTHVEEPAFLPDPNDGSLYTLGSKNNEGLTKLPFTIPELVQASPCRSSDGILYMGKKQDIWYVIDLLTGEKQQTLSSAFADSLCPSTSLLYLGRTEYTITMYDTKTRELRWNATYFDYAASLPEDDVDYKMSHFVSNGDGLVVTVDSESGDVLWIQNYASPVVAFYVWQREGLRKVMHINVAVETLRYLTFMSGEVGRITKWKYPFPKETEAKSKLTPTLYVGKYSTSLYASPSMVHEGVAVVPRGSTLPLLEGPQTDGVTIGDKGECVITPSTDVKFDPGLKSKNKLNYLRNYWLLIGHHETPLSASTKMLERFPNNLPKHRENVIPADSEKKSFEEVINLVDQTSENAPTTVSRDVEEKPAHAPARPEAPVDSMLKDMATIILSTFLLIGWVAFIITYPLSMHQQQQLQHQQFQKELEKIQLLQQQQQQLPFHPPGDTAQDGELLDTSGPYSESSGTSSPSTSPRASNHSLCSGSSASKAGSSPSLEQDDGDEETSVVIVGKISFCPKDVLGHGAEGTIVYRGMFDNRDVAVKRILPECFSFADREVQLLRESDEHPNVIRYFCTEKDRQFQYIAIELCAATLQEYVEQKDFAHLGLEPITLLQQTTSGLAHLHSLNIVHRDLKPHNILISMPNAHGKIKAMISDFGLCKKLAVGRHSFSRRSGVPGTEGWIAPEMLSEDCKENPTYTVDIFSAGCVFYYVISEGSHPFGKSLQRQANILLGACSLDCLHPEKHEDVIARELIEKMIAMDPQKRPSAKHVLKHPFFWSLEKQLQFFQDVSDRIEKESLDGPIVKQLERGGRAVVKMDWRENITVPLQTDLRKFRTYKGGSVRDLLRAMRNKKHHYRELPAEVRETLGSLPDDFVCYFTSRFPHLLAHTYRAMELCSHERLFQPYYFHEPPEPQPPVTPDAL
RAC-alpha serine/threonine-protein kinase (Homo sapiens), sequence (P31749 whole entry): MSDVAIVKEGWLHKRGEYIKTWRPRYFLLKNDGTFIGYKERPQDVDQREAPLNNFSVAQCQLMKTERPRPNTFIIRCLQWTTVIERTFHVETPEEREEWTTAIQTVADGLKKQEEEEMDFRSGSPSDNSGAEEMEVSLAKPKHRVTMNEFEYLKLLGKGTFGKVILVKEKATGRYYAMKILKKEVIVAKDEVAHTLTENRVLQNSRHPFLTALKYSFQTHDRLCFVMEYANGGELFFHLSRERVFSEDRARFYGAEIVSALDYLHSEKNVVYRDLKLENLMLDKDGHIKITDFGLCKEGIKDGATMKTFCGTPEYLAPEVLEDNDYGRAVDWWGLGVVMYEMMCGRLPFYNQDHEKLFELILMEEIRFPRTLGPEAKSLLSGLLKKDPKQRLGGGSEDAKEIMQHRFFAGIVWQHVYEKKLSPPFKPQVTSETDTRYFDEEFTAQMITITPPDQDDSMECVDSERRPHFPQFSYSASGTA
Vascular endothelial growth factor receptor 3 (Homo sapiens), sequence (P35916 whole entry): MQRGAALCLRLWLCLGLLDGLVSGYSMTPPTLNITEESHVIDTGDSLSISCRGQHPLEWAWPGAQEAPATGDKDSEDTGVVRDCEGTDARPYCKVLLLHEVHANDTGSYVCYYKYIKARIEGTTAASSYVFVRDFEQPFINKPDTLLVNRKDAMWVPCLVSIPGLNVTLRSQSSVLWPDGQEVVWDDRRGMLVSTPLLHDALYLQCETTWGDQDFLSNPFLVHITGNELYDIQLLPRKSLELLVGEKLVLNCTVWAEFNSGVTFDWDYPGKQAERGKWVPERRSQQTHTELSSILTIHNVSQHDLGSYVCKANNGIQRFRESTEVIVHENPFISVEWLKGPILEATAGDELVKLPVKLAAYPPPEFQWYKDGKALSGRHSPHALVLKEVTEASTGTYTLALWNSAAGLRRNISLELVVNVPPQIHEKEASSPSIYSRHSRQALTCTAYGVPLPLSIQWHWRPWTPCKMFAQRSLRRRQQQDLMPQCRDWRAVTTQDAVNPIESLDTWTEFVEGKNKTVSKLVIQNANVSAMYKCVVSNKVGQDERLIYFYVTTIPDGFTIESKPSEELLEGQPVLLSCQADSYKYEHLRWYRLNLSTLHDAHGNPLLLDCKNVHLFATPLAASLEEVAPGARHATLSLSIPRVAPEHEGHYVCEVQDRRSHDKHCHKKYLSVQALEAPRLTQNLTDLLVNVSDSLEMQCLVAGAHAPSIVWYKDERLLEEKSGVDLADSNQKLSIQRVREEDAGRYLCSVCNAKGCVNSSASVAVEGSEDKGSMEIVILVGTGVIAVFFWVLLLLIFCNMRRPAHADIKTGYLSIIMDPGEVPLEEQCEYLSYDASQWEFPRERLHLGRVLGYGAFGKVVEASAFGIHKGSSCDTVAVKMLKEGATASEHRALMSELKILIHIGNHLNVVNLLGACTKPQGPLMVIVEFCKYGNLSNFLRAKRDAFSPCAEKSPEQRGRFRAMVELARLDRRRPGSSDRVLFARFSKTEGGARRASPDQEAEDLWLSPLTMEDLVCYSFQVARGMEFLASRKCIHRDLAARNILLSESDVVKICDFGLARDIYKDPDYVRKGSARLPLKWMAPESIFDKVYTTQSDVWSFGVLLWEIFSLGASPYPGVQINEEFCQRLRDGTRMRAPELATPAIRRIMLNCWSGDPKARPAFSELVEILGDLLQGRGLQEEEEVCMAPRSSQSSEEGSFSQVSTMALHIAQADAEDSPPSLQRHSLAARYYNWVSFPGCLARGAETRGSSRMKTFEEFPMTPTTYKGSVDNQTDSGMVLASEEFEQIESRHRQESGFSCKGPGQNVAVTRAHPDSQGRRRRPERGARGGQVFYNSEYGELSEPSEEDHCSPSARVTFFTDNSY
MAP/microtubule affinity-regulating kinase 3 (Homo sapiens), sequence (P27448 whole entry, looked up): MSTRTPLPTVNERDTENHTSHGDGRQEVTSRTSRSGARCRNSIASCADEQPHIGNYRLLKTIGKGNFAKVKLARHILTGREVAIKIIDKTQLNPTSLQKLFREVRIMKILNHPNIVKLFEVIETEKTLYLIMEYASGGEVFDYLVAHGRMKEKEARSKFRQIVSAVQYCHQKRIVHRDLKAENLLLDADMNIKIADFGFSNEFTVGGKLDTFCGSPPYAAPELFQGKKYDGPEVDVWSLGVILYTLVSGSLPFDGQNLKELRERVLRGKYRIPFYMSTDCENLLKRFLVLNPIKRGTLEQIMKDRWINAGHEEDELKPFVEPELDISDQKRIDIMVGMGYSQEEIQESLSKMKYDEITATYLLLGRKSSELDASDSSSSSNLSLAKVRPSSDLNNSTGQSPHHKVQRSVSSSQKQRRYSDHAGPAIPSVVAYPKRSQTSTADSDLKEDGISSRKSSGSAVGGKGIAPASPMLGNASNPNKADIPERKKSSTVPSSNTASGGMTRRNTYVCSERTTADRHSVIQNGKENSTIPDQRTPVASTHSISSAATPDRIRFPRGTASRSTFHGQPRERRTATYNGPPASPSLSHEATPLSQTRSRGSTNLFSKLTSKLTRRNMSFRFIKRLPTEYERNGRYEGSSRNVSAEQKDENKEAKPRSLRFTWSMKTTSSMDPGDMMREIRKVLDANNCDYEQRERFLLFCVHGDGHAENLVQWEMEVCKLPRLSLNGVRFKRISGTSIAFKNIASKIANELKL
MAP kinase-interacting serine/threonine-protein kinase 2, sequence (Q9HBH9 whole entry, looked up): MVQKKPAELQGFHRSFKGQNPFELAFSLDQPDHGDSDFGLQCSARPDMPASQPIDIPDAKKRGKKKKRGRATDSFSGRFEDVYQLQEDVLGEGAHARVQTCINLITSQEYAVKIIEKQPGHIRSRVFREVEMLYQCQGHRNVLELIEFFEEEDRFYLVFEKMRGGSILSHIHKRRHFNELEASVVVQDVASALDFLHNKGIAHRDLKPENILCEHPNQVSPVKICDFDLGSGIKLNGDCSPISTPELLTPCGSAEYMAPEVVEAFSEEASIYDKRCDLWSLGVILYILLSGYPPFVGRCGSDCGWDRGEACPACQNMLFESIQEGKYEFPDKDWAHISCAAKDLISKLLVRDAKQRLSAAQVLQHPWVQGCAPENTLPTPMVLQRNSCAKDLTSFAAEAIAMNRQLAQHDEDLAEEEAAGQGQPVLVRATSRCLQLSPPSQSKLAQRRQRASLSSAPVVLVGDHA
G protein-coupled receptor kinase 6 (Homo sapiens), sequence (P43250 whole entry, looked up): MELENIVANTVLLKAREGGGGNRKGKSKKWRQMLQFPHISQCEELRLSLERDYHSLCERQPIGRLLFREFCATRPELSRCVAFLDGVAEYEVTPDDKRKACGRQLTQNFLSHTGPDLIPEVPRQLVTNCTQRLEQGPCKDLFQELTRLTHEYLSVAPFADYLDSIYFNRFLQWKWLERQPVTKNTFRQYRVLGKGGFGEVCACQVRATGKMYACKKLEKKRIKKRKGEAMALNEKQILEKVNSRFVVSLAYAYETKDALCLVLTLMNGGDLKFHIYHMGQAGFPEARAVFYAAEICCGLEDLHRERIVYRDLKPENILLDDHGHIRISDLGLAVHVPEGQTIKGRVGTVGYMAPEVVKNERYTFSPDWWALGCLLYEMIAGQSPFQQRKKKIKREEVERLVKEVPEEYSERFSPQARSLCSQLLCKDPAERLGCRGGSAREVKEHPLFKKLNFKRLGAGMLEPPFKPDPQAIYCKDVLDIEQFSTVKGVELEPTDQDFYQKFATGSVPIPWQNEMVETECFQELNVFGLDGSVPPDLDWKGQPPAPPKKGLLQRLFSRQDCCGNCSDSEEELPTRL

fold change (FC) [1]: 0.16
inhibition [2]: 53%
SMILES: CNC(=O)c1ccccc1Oc1nc(Nc2cc(OC)c(OC)c(OC)c2)ncc1Br

inhibition [3]: 0%
inhibition [4]: 5%
fold change (FC) [5]: 0
fold change (FC) [6]: 0.04
SMILES: O=C(N[C@@H](C1CC1)C(F)(F)F)c1cc(-c2cnn3cc(-c4ccc(F)cc4)cnc23)cs1

inhibition [7]: 0%
fold change (FC) [8]: 0.4
fold change (FC) [9]: 0
fold change (FC) [10]: 0
inhibition [11]: 63%
inhibition [12]: 26%
inhibition [13]: 1%
SMILES: CC(C)[C@H](NC(=O)c1cc(-c2cnn3cc(-c4ccc(OCCN5CCCCC5)cc4)cnc23)cs1)C(F)(F)F

From ChEMBL document CHEMBL5653631, “A Potent and Selective ULK1 Inhibitor Suppresses Autophagy and Sensitizes Cancer Cells to Nutrient Stress” (iScience, 2018)
